# Assay results as given in PubChem BioAssay AID2052 (NMMLSC, 2009).
# The whole screen tested about 330,000 compounds, of which about 220 (0.067%) were called active.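 Rule for the calls: active = response, share of CD8 T cells binding vesicles, and their 90th percentile fluorescence all below set limits (cut at about 80% in these data, passing the limit was not always enough); inactive = the rest, inconclusive results apart.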 The full list was thinned out, with actives kept by preference. Non-standard residues stand in square brackets, D forms with d. Residues, ends and D or L forms follow the SMILES beside them. ξ: configuration not given here. ξV = CC(C)C(N)C(=O)O
# Assay: murine CD8 T cell vesicle adhesion modulation – mouse 2C CD8+ T cells, flow cytometry, primary screen (AID 2052);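 for double positive events: binding gate set so that unloaded-vesicle control wells show 10% double positive cells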;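 for response (vesicle binding): values below 100% mean blocked vesicle binding to the CD8+ T cells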
# Conditions: 2C CD8+ T cell-vesicle binding, at 7 µM, stronger effect = lower value; double positive events: measured here: CD8+ vesicle-bound cell fraction
# Procedure, shortened: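 Read-out – percent CD8+ FL2 mean versus row control · System – murine 2C transgenic CD8+ T lymphocytes · Times – 1.5 h cell–vesicle binding at 37 °C, then 20 min icy labelling · Control set – naked vesicles low, QL9 vesicles with vehicle high · Detection – cytometric PE anti-B7-1 and Alexa647 anti-CD8 signals after 1% paraformaldehyde fixation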
Compound,double positive events,response (vesicle binding)
COc1ccc(NC(C(=O)Nc2cccc(C(C)=O)c2)c2ccccc2)cc1 (stereo not given),36%,198% (inactive)
Cc1ccc(C(=O)Nc2ccc(C)c(S(=O)(=O)N(C)C)c2)s1,45.5%,218% (inactive)
Cc1c(NC(=O)CN2C(=O)C(=O)N(Cc3ccccc3)C2=O)c(=O)n(-c2ccccc2)n1C,54.7%,606% (inactive)
CC(/C=C/C1(O)C(C)CC(=O)CC1(C)C)OC1OC(CO)C(O)C(O)C1O (stereo not given),38.7%,185% (inactive)
CCCN=C1NC(=O)C(CC(=O)NCCc2ccc(OC)c(OC)c2)S1 (stereo not given),39.4%,112% (inactive)
CCOc1ccc2[nH]c(=O)c(C(c3nnnn3CCOC)N3CCOCC3)cc2c1 (stereo not given),11.4%,261% (inactive)
COc1ccc(C2=Nn3c(nnc3-c3ccccc3OC)SC2)cc1OC1CCCC1,2.5%,196% (inactive)
COc1ccccc1C(=O)Nc1ccnn1C1CCN(C(=O)C(C)(C)C)CC1,51.4%,266% (inactive)
Cc1cc(C)n(C(=O)c2ccc(C)c(S(=O)(=O)N3CCOCC3)c2)n1,54%,212% (inactive)
CN(CC(=O)NCCc1ccc(S(N)(=O)=O)cc1)CC(=O)Nc1ccc(Cl)cc1,39.4%,1090% (inactive)
O=C(COC(=O)CC1CC2CCC1C2)NC(=O)NC1CCCC1 (stereo not given),20.7%,248% (inactive)
O=C(Nc1cccn(Cc2c(Cl)cccc2Cl)c1=O)c1ccc(Cl)cc1,24.7%,379% (inactive)
NC(=O)COc1ccc(C23CC4CC(CC(C4)C2)C3)cc1,52.9%,159% (inactive)
COc1cc(OC)c(-n2cc(-c3ccc(Cl)cc3)[nH]c2=O)cc1Cl,39.5%,546% (inactive)
COc1ccc(N2CC(C)Cn3c2nc2c3c(=O)n(Cc3ccccc3F)c(=O)n2C)c(OC)c1 (stereo not given),27.6%,423% (inactive)
COc1ccc([N+](=O)[O-])cc1NC(=O)c1ccc(N(Cc2ccccc2C)S(C)(=O)=O)cc1,0.1%,6.1% (active)
Cc1ccc(N2CC(C(=O)NCCS(=O)(=O)N3CCN(c4ccccc4)CC3)CC2=O)cc1 (stereo not given),11%,383% (inactive)
CCc1ccccc1NC(=O)[C@@H]1CCC(=O)N1C1OC(=O)c2c1ccc(OC)c2OC (stereo not given in full),15.9%,194% (inactive)
CC(=O)NC(C(=O)NCC(N)=O)C(C)C (stereo not given) (Ac-[ξV]-Gly-NH2),32.4%,396% (inactive)
Cc1ccc(S(=O)(=O)NCCC(=O)NC2CCN(Cc3ccccc3)CC2)cc1,42.6%,256% (inactive)
O=C(COC(=O)Cc1c[nH]c2ccccc12)NCCc1ccccc1,19.5%,241% (inactive)
CCOC(=O)C(=CNNc1ccsc1C(=O)OC)C(=O)OCC,17.6%,541% (inactive)
COc1ccc(N2CC(C(=O)N[C@@H](C)C(=O)N3CCCCC3)CC2=O)cc1 (stereo not given in full),12.6%,315% (inactive)
O=C1C=C(NCCNc2c(F)c(F)c(CO)c(F)c2F)CCC1,42.6%,169% (inactive)
CCN1CCN(C(=O)C2CCN(S(=O)(=O)c3cc(Cl)ccc3Cl)CC2)CC1,29.3%,223% (inactive)

Compound,double positive events,response (vesicle binding)
Cc1cc(Cl)ccc1C(=O)C1CCCN(C(=O)CCN2CCCO2)C1 (stereo not given),23.8%,257% (inactive)
CCc1nnc(NC(=O)CSc2nc(SC)ns2)s1,35.8%,236% (inactive)
CCCCCC1CCC(c2nnc(SCC(C)=O)o2)CC1 (stereo not given),19.4%,214% (inactive)
CC(C)c1ccc(N(C(=O)c2ccco2)C(C(=O)NC2CCCC2)c2cccnc2)cc1 (stereo not given),19.1%,176% (inactive)
CSc1ccccc1C(=O)OCC(=O)N1CCN(C(C)=O)CC1,34.9%,823% (inactive)
CO/N=C/c1ccc(N2CCN(C(=O)c3cccc(Cl)c3)CC2)c([N+](=O)[O-])c1,24.8%,143% (inactive)
CCn1c2c(c3ccc(OC)cc31)CCCC2=O,43.3%,241% (inactive)
CCCCn1c(N)c(N2CCOCC2)c(=O)n(CC(=O)NCCc2ccccc2)c1=O,52.1%,370% (inactive)
CSc1sc(C(=O)NNC(=O)c2ccc(Cl)cc2)c2c1C=CCC2,57.7%,168% (inactive)
Cc1c(OC(C)C(=O)NCC2CCC(C(=O)O)CC2)ccc2c1oc(=O)c1ccccc12 (stereo not given),55.9%,184% (inactive)
CCOC(CNC(=O)C1CCN(S(=O)(=O)c2ccc3nc4c(c(C(=O)O)c3c2)CC(C)CC4)CC1)OCC (stereo not given),3.9%,171% (inactive)
CS(=O)(=O)N1CCc2cc(C(=O)Nc3ccccc3Br)ccc21,35.6%,198% (inactive)
COc1cccc(C(=O)NNC(=O)/C=C/c2ccccc2)c1,61.7%,433% (inactive)
O=C(NCc1ccc2c(c1)OCO2)c1cc2c(s1)CS(=O)(=O)C2,37.5%,576% (inactive)
Cc1sc2ncnc(N3CCC(C(=O)NNC(=O)c4ccc(F)cc4)CC3)c2c1C,64.9%,227% (inactive)
CC1C(c2ccccc2)=[N+]([O-])C2(CCCC2)N1O (stereo not given),34.2%,259% (inactive)
NC(=O)Nc1ccccc1C(=O)NCCc1ccccc1,0%,0% (active)
COCc1cc(C)n(CC(=O)NCC2CCCO2)c(=O)c1C#N (stereo not given),19.7%,237% (inactive)
Nn1c(SCC(=O)Nc2nccs2)nncc1=O,30.5%,224% (inactive)
CC(=O)c1cccc(NC(=O)CN2C(=O)c3cccnc3Oc3ccc(Cl)cc32)c1,54.8%,668% (inactive)
COC(=O)[C@@H]1CC(O)CN1C(=O)C12CC3CC(CC(C3)C1)C2 (stereo not given in full),52.2%,228% (inactive)
CN(C)C(CNC(=O)c1ccc(OCc2cn3ccccc3n2)cc1)c1ccco1 (stereo not given),23.9%,416% (inactive)
Cc1ccc(-n2nc3c(c2NC(=O)CCC2CCCCC2)CS(=O)C3)cc1 (stereo not given),41.6%,834% (inactive)
CCc1nc2ccccc2c(C(=O)OC2CCCCC2=O)c1C (stereo not given),48.4%,288% (inactive)
Cc1nn(Cc2ccc(C(=O)N3N=C(C(F)F)CC3(O)C(F)F)cc2)c(C)c1[N+](=O)[O-] (stereo not given),36.3%,446% (inactive)

Compound,double positive events,response (vesicle binding)
CN1C(=O)/C(=C/C=C2\SCCN2C)OC1=S,25.3%,177% (inactive)
Cc1nc2ccc(C(=O)N(C)CC3CCCN(CCc4ccc(Cl)cc4)C3)cc2[nH]1 (stereo not given),20.7%,442% (inactive)
O=S(=O)(Nc1ccc(Cl)cn1)c1cnc(Cl)c(Br)c1,15.2%,0% (inactive)
CC1(C)CC(CNCCC(c2ccc(F)cc2)c2ccco2)CCO1 (stereo not given),39.3%,172% (inactive)
O=C(c1ccco1)N1CCN(C(=O)C2c3ccccc3Oc3ccccc32)CC1,0%,0% (active)
CC(=O)c1ccc(N2CCN(CC(=O)Nc3ccccc3N3CCOCC3)CC2)cc1,42.5%,203% (inactive)
CC(=O)Nc1ccc(NC(=O)CSC2=NS(=O)(=O)c3ccccc3N2)cc1,46.2%,285% (inactive)
CCc1cccc2c3c([nH]c12)C(CC)(CC(=O)O)OCC3 (stereo not given),14.8%,487% (inactive)
CC1CC(C)(C)n2c(O)c(N=NC(N)=S)c3cccc1c32 (stereo not given),21.4%,405% (inactive)
O=C(CCc1nnc2ccc(NCc3ccco3)nn12)Nc1cc(F)ccc1F,36.4%,186% (inactive)
CC1CCc2sc(C(=O)NCC(c3ccco3)N3CCCCC3)cc2C1 (stereo not given),29.9%,209% (inactive)
Cc1ccc(-c2nnc(C)c(N3CC(C)OC(C)C3)n2)cc1 (stereo not given),50.8%,123% (inactive)
Cc1cc(C(=O)N2CCN(c3ccccn3)CC2)c(C)o1,21%,214% (inactive)
O=C1C=C(c2cccc(Br)c2)C[C@@H](c2ccc(F)cc2)C1,26%,405% (inactive)
CC(C)N1CCC(NC(=O)Nc2ccccc2)CC1,60.7%,257% (inactive)
COc1ccc(OC)c(C(c2nnnn2C(C)(C)C)N2CCc3ccccc3C2)c1 (stereo not given),55.6%,342% (inactive)
O=C(NCc1ccncc1)C1CCCN(S(=O)(=O)c2ccc(Br)cc2)C1 (stereo not given),50.3%,342% (inactive)
CCOC(=O)c1cccc(NC(=O)C2CCCN(S(=O)(=O)c3cnc[nH]3)C2)c1 (stereo not given),47.8%,586% (inactive)
Brc1c(CSc2nncc3ccccc23)nc2ccccn12,26.2%,103% (inactive)
O=C(COC(=O)c1ccc(NS(=O)(=O)c2cccs2)cc1O)Nc1ccc(F)cc1,18.7%,74.7% (inactive)
CC(Oc1ccc(Br)cc1)C(=O)NCC(c1ccco1)N1CCCCC1 (stereo not given),51.4%,336% (inactive)
COc1ccc(CCNC(=O)c2ccccc2OCc2ccccc2)cc1,12.3%,205% (inactive)
CCc1cc(CNC(=O)CC2C(=O)NCCN2Cc2ccccc2C(F)(F)F)on1 (stereo not given),21.1%,297% (inactive)
CCCc1c(C(=O)Nc2ccc(F)cc2)cnn1-c1ccccc1,19.3%,479% (inactive)
O=C(c1ccco1)N1CCN(CCOc2ccccc2)CC1,23.1%,301% (inactive)
